# KCNQ1 act = potentiators or activators of human KCNQ1 potassium channel; actives 0.35% (n = 310,000); B-score at 10 µM; CHO-K1 KCNQ1, thallium flux FluxOR fluorescence; stronger effect = higher value; P51787;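 active = fluorescence ratio B-score, a plate-corrected score, at least three library SD, with initial intensity B-score within 5 SD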
#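 assay system = KCNQ1-transfected CHO-K1 cells | medium = assay buffer with matched DMSO | probe or stimulus = depolarizing K+/Tl+ stimulus, K2SO4 and Tl2SO4 each 12.5 mM in 5x stock | dosing = single dose | incubation = dye 90 min, compound 20 min, room temperature | detection = kinetic FluxOR fluorescence, 10 s baseline plus 110 s post-stimulus | evaluation = ratio B score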
# KCNK3 inh = human KCNK3 channel inhibition, primary screen; B-score at 10 µM; O14649; actives 0.84% (n = 340,000); CHO-KCNK3 thallium flux, FluxOR fluorescence; stronger effect = lower value;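 active = B-score under library mean minus 4 SD, starting fluorescence ratio at most library mean plus 5 SD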;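 note: more negative B-score means stronger inhibition of thallium flux through KCNK3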
# hERG rescue = hERG (human) protection from proarrhythmic block; Q12809; CHO-hERG, FluxOR thallium flux, dofetilide IC70 present; activation (rescue from dofetilide block), less the hit threshold, % at 10 µM; actives 0.51% (n = 310,000); AID 1511;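 active = activation above the mean of controls blocked by dofetilide plus 5 SD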;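 note: thallium influx through hERG after potassium depolarization seen as dye fluorescence rise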
# KCNK9 block = human KCNK9 channel inhibition | B-score at 10 µM | Q9NPC2 | AID 488922 | actives 1.2% (n = 310,000) | HEK293 KCNK9, FluxOR thallium flux fluorescence; stronger effect = lower value;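 active = ratio B-score over 3 SD below the library mean, with starting fluorescence within 5 SD of its mean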;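 note: negative B-score means less thallium flux so channel inhibition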
# KCNQ1 inh = blocks the human KCNQ1 potassium channel. P51787. B-score at 10 µM. AID 2642. CHO-K1 KCNQ1, FluxOR thallium flux fluorescence; stronger effect = higher value. actives 1.3% (n = 310,000);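 active = compounds whose thallium flux B-score, printed positive for inhibition, exceeds three library SD while starting fluorescence stays within three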;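 note: channel opened by potassium depolarization with thallium stimulus after 20 min compound exposure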
# KCC2 mod = modulators of human KCC2 chloride dependent transport; Q9H2X9; KCC2 cells, thallium flux FluoZin-2 fluorescence; B-score of Tl+ flux slope (higher = more flux/activation; lower = inhibition) at 10 µM; actives 2.2% (n = 190,000); AID 1456;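 active = thallium flux slope and its plate-corrected score both differing from the plate sample mean at a set confidence after two filtering rounds, in either direction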;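 note: slope of fluorescence scaled to starting intensity during 10 to 20 s after thallium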
# KCNK9 block conf = human KCNK9 inhibitor confirmation; shares compounds with KCNK9 block; HEK293 KCNK9 cells, FluxOR thallium flux fluorescence; inhibition, % at 10 µM; actives 43% (n = 4,900); AID 492992;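 active = thallium signal inhibited by more than 5 SD of the compound-free buffer control wells, on both duplicate plates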;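 note: 0% = assay buffer control wells without compound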
# Kir21 sel = tests whether KCNK9 modulators also affect mouse Kir2.1; shares compounds with KCNK9 block; Kir2.1 cells, FluxOR thallium flux fluorescence; inhibition, % at 10 µM; actives 4% (n = 4,900);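 active = thallium signal drop more than 5 SD beyond the mean of the no-compound control wells, seen in both duplicate plates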;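 note: signal is fluorescence rise after thallium addition divided by baseline fluorescence; plate controls were assay buffer only for no effect and full block by chlorpromazine control for full effect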
# Target sequence (P35561 whole entry, looked up): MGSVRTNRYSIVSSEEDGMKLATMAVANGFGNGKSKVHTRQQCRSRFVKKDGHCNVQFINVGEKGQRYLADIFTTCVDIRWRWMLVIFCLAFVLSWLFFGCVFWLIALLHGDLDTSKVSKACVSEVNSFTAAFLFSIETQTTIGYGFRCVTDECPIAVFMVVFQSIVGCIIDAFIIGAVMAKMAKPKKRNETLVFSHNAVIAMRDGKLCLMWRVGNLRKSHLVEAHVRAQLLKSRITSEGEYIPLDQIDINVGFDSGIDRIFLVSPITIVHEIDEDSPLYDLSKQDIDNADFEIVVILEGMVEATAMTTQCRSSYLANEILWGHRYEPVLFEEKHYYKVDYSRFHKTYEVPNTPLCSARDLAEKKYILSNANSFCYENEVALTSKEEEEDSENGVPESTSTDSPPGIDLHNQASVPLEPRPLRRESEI
# HEK293 Tl ctr = second check of KCNK9 modulator effects in non-induced HEK293 cells; shares compounds with KCNK9 block; FluxOR thallium flux; inhibition, % at 10 µM; actives 40% (n = 4,900); AID 492997;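 active = thallium signal drop beyond 5 SD of the untreated control mean, on both duplicate plates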;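 note: plate controls were buffer only IC0 wells for no effect and SID17386958 at its maximal inhibitory level for full effect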
# Active calls of the source: *; i = inactive; . = not tested or not shown. Rows were chosen to be rich in hits. Some 4.1% of all compounds tested hit in one or more screens of this group.
SMILES,KCNQ1 act,KCNK3 inh,hERG rescue,KCNK9 block,KCNQ1 inh,KCC2 mod,KCNK9 block conf,Kir21 sel,HEK293 Tl ctr
O=C(Nc1cccc(S(=O)(=O)N2CCCC2)c1)c1ccco1,.,i,.,.,.,.,.,.,.
COCCN(C(=O)CSc1nc2ccccc2o1)c1c(N)n(Cc2ccccc2)c(=O)[nH]c1=O,.,i,.,.,.,.,.,.,.
O=c1c2sccc2nc(SCc2ccc([N+](=O)[O-])cc2)n1Cc1ccccn1,i,i,-12,-9.6*,i,-1.3,74%*,i,28%*
CCOc1ccc(C(=O)NCC(=O)NCC(c2ccco2)N2CCCCC2)cc1 (stereo not drawn),.,i,.,.,.,.,.,.,.
CC(C)CN1CCC(=O)N(CCSc2ccc(Br)cc2)CC1,i,i,-6,i,i,-1.8,i,i,i
OCCNCc1c(OCc2ccc(Cl)cc2)ccc2ccccc12,i,i,-18,-19*,i,.,76%*,42%*,31%*
O=S(=O)(c1ccccc1)N(F)S(=O)(=O)c1ccccc1,.,i,.,.,.,.,.,.,.
CCOc1ccccc1Oc1cn[nH]c1-c1ccc(O)cc1O,i,i,-11,-10*,i,.,32%*,i,i
COC(=O)c1ccc(COC(=O)CNC(=O)CNC(=O)c2ccc(OC)cc2)cc1,i,i,-7,i,i,.,.,.,.
CC(=NCCc1c(C)[nH]c2ccc(OCc3ccccc3)cc12)C1=C(O)CC(c2ccccc2)CC1=O (stereo not drawn),i,i,-18,i,i,-1,.,.,.
CCOC(=O)c1cnc2ccc(C(=O)OC)cc2c1Nc1ccc2c(c1)OCCO2,i,i,-8,i,i,-0.47,.,.,.
CC(C)c1ccc(NC(=O)COC(=O)c2cc(=O)[nH]c3ccccc23)cc1,.,i,.,.,.,.,.,.,.
CCOP(=O)(OCC)c1nc(-c2cccc3ccccc23)oc1NCCc1ccc(OC)cc1,i,i,-12,i,i,-0.1,i,i,28%*
Cc1ccc(NC(=O)COCC(=O)Nc2ccc(F)cc2)cc1,i,i,-13,i,i,.,.,.,.
CCOC(=O)c1cc2c(nc1N)CCCC2,i,i,-12,i,i,-0.39,.,.,.
CC1(C)NC(=O)N(CC(O)COc2ccccc2C(=O)Nc2ccccc2)C1=O (stereo not drawn),i,i,-6,-15*,i,0.54,58%*,i,i
COc1ccc(COc2ccsc2C(=O)Nc2ccc(Cl)cc2)cc1,i,i,-11,-9*,i,.,44%*,i,26%*
CCCCn1c(SCc2nc3ccccc3s2)nc2ccccc2c1=O,i,i,-8,-12*,i,0.34,68%*,i,40%*
CCCCN(C)CCn1c(=S)[nH]c2ncccc2c1=O,i,i,-9,i,i,3,.,.,.
CCOC(=O)c1ccc(Oc2coc3cc(O)ccc3c2=O)cc1,i,i,1,i,i,.,.,.,.
COc1ccc(NC2CCCN(C(=O)CCc3ccccc3F)C2)cc1 (stereo not drawn),i,i,-7,i,i,.,i,i,i
C/C=C/C(=O)N[C@@H]1c2ccccc2CC[C@@H]1OCc1ccccc1,.,i,.,.,.,.,.,.,.
COC(=O)c1cc(C)sc1NC(=O)CSc1ncccn1,i,i,-9,i,i,.,.,.,.
N#C/C(=C/c1ccc(N2CCOCC2)o1)c1ccc(Cl)cc1,i,i,-23,-10*,i,0.037,74%*,38%*,80%*
Cc1sc2nc(C3CC3)nc(N3CCN(S(=O)(=O)c4ccc(F)cc4)CC3)c2c1C,i,i,-14,i,i,-0.059,.,.,.
SMILES,KCNQ1 act,KCNK3 inh,hERG rescue,KCNK9 block,KCNQ1 inh,KCC2 mod,KCNK9 block conf,Kir21 sel,HEK293 Tl ctr
Cc1nc(N2CCCCC2C)c2c(C)c(C(=O)Nc3ccccc3C(F)(F)F)sc2n1 (stereo not drawn),i,i,-13,-14*,9*,-1,55%*,i,42%*
COc1ccc(/C=C2\SC(=S)N(CCC(=O)Nc3ccccc3C(=O)O)C2=O)cc1,i,i,-1,i,i,.,i,i,i
COc1cc(OC)cc(OC(=O)c2ccc3c(=O)n4c(nc3c2)CCC4)c1,i,i,-14,i,i,.,.,.,.
CS(=O)(=O)CCC(C(=O)O)N1C(=O)c2ccc(Oc3ccc(Cl)cc3)cc2C1=O (stereo not drawn),i,i,-8,i,i,.,.,.,.
CC(C)(C)c1nnc(NS(=O)(=O)c2cc(Cl)ccc2Cl)s1,i,i,-6,i,i,.,.,.,.
CC(=O)c1c(C)[nH]c(C(=O)OCC(=O)c2ccc(C)s2)c1C,.,i,.,.,.,.,.,.,.
Cc1cc(C)cc(NS(=O)(=O)c2c(C)[nH]c(=O)[nH]c2=O)c1,i,i,-3,i,i,.,.,.,.
NC(=O)C1CCN(c2oc(/C=C/c3ccccc3)nc2S(=O)(=O)c2ccccc2)CC1,i,i,-7,i,i,.,.,.,.
Cc1ccccc1CSc1nnc(-c2ccncc2)n1C,i,i,-5,i,i,.,.,.,.
COc1ccc(N2CCN(C(=O)c3cc([N+](=O)[O-])ccc3N3CCN(CCO)CC3)CC2)cc1,i,i,-6,i,i,.,.,.,.
COc1cc2cnc(-c3cccnc3)cc2cc1OC,.,i,.,.,.,.,.,.,.
Cc1c(C)n(C(=O)CN2CCN(c3ccccn3)CC2)c2ccccc12,i,i,-16,i,i,-0.48,i,i,i
CC(C)=CCc1c(-c2ccc(O)cc2O)oc2c3c(cc(O)c2c1=O)OC(C)(C)C=C3,i,.,-9,i,i,.,i,i,i
CSc1sc(C(=O)O)c2c1C(=O)CC(C)(C)C2,i,i,-4,i,i,.,.,.,.
